According to ChEMBL document CHEMBL4014317, “Urinary Tract Infection: Which Conformation of the Bacterial Lectin FimH Is Therapeutically Relevant?” (J Med Chem, 2017):
Converted amounts (≈) assume the structure as drawn.

Test system: not listed separately
Assay: (§1) Competitive binding affinity to full length 6His-tagged recombinant Escherichia coli FimH CRD expressed in Escherichia coli HM125 after 1 hr in presence of fluorescence labelled N-(2-(3-(3',6'-dihydroxy-3-oxo-3H-spiro[isobenzofuran-1,9'-xanthene]-5-yl)thioureido)ethyl)-4-methylbenzamide by fluorescence polarization assay
Conditions: not given
Method in brief: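 Full-length FimH was stabilized by FimG donor-strand peptide complementation. Serially diluted competitor was titrated into 300 nM FimHFL plus 10 nM fluorescent ligand in 20 mM HEPES pH 7.4, 150 mM NaCl, 50 μg/mL BSA. Mixtures were incubated ≥1 h at rt, and FP was read at excitation 485 nm and emission 528 nm. KD came from an equilibrium competition fit, n = 1.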

SMILES	Kd [nM]
OC[C@H]1O[C@H](Oc2ccc(-c3ccc(Cl)c(Cl)c3)cc2Cl)[C@@H](O)[C@@H](O)[C@@H]1O	692
OC[C@H]1O[C@H](Oc2ccc(-c3cccc(C(F)(F)F)c3)cc2Cl)[C@@H](O)[C@@H](O)[C@@H]1O	575
Cc1ccccc1-c1ccc(O[C@H]2O[C@H](CO)[C@@H](O)[C@H](O)[C@@H]2O)c(Cl)c1	436
OC[C@H]1O[C@H](Oc2ccc(-c3ccc(Cl)c(C(F)(F)F)c3)cc2Cl)[C@@H](O)[C@@H](O)[C@@H]1O	377
OC[C@H]1O[C@H](Oc2ccc(-c3cccc(Cl)c3)cc2Cl)[C@@H](O)[C@@H](O)[C@@H]1O	353
OC[C@H]1O[C@H](Oc2ccc(-c3ccccc3)cc2Cl)[C@@H](O)[C@@H](O)[C@@H]1O	458
O=[N+]([O-])c1cccc(-c2ccc(O[C@H]3O[C@H](CO)[C@@H](O)[C@H](O)[C@@H]3O)c(Cl)c2)c1	39.1
OC[C@H]1O[C@H](Oc2ccc(-c3ccccc3Cl)cc2Cl)[C@@H](O)[C@@H](O)[C@@H]1O	434
COc1ccccc1-c1ccc(O[C@H]2O[C@H](CO)[C@@H](O)[C@H](O)[C@@H]2O)c(Cl)c1	391
CC(=O)c1ccc(-c2ccc(O[C@H]3O[C@H](CO)[C@@H](O)[C@H](O)[C@@H]3O)c(Cl)c2)cc1	98.6
Cc1ccc(-c2ccc(O[C@H]3O[C@H](CO)[C@@H](O)[C@H](O)[C@@H]3O)c(Cl)c2)cc1	297
OC[C@H]1O[C@H](Oc2ccc(-c3ccc(Cl)cc3)cc2Cl)[C@@H](O)[C@@H](O)[C@@H]1O	251
Cc1cccc(-c2ccc(O[C@H]3O[C@H](CO)[C@@H](O)[C@H](O)[C@@H]3O)c(Cl)c2)c1	380
O=[N+]([O-])c1ccc(-c2ccc(O[C@H]3O[C@H](CO)[C@@H](O)[C@H](O)[C@@H]3O)c(Cl)c2)cc1	140
OC[C@H]1O[C@H](Oc2ccc(-c3ccc(C(F)(F)F)cc3)cc2Cl)[C@@H](O)[C@@H](O)[C@@H]1O	415
OC[C@H]1O[C@H](Oc2ccc(-c3ccc(Cl)cc3Cl)cc2Cl)[C@@H](O)[C@@H](O)[C@@H]1O	465
N#Cc1cccc(-c2ccc(O[C@H]3O[C@H](CO)[C@@H](O)[C@H](O)[C@@H]3O)c(Cl)c2)c1	85.9
COc1ccc(-c2ccc(O[C@H]3O[C@H](CO)[C@@H](O)[C@H](O)[C@@H]3O)c(Cl)c2)cc1	344
Cc1ccc(C(=O)NCCNC(=S)Nc2ccc3c(c2)C(=O)OC32c3ccc(O)cc3Oc3cc(O)ccc32)cc1	137
N#Cc1ccc(-c2ccc(O[C@H]3O[C@H](CO)[C@@H](O)[C@H](O)[C@@H]3O)c(Cl)c2)cc1	83.8
CCCCCCCO[C@H]1O[C@H](CO)[C@@H](O)[C@H](O)[C@@H]1O	3600

Test system: not listed separately
Assay: as §1, with “to” for “to full length”, “lectin domain” for “CRD”, “24 hrs” for “1 hr”
Conditions: not given
Method in brief: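 FimH lectin domain (His6-tagged via thrombin site) was expressed in E. coli HM125 and affinity-purified. Serially diluted competitor was added to 50 nM protein plus 50 nM fluorescent ligand in 20 mM HEPES pH 7.4, 150 mM NaCl, 50 μg/mL BSA. Mixtures were incubated ≥24 h at equilibrium, and FP was read at 485/528 nm. KD came from an equilibrium competition fit, n = 3, SD.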

SMILES	Kd [nM]
OC[C@H]1O[C@H](Oc2ccc(-c3ccc(Cl)c(Cl)c3)cc2Cl)[C@@H](O)[C@@H](O)[C@@H]1O	4.3
OC[C@H]1O[C@H](Oc2ccc(-c3cccc(C(F)(F)F)c3)cc2Cl)[C@@H](O)[C@@H](O)[C@@H]1O	3.3
Cc1ccccc1-c1ccc(O[C@H]2O[C@H](CO)[C@@H](O)[C@H](O)[C@@H]2O)c(Cl)c1	2.5
OC[C@H]1O[C@H](Oc2ccc(-c3ccc(Cl)c(C(F)(F)F)c3)cc2Cl)[C@@H](O)[C@@H](O)[C@@H]1O	5.7
OC[C@H]1O[C@H](Oc2ccc(-c3cccc(Cl)c3)cc2Cl)[C@@H](O)[C@@H](O)[C@@H]1O	2.3
OC[C@H]1O[C@H](Oc2ccc(-c3ccccc3)cc2Cl)[C@@H](O)[C@@H](O)[C@@H]1O	2.8
O=[N+]([O-])c1cccc(-c2ccc(O[C@H]3O[C@H](CO)[C@@H](O)[C@H](O)[C@@H]3O)c(Cl)c2)c1	0.1
OC[C@H]1O[C@H](Oc2ccc(-c3ccccc3Cl)cc2Cl)[C@@H](O)[C@@H](O)[C@@H]1O	2.6
COc1ccccc1-c1ccc(O[C@H]2O[C@H](CO)[C@@H](O)[C@H](O)[C@@H]2O)c(Cl)c1	2.3
CC(=O)c1ccc(-c2ccc(O[C@H]3O[C@H](CO)[C@@H](O)[C@H](O)[C@@H]3O)c(Cl)c2)cc1	0.3
Cc1ccc(-c2ccc(O[C@H]3O[C@H](CO)[C@@H](O)[C@H](O)[C@@H]3O)c(Cl)c2)cc1	2.7
OC[C@H]1O[C@H](Oc2ccc(-c3ccc(Cl)cc3)cc2Cl)[C@@H](O)[C@@H](O)[C@@H]1O	3.9
Cc1cccc(-c2ccc(O[C@H]3O[C@H](CO)[C@@H](O)[C@H](O)[C@@H]3O)c(Cl)c2)c1	1.7
O=[N+]([O-])c1ccc(-c2ccc(O[C@H]3O[C@H](CO)[C@@H](O)[C@H](O)[C@@H]3O)c(Cl)c2)cc1	0.5
OC[C@H]1O[C@H](Oc2ccc(-c3ccc(C(F)(F)F)cc3)cc2Cl)[C@@H](O)[C@@H](O)[C@@H]1O	3.9
OC[C@H]1O[C@H](Oc2ccc(-c3ccc(Cl)cc3Cl)cc2Cl)[C@@H](O)[C@@H](O)[C@@H]1O	2.8
N#Cc1cccc(-c2ccc(O[C@H]3O[C@H](CO)[C@@H](O)[C@H](O)[C@@H]3O)c(Cl)c2)c1	0.3
COc1ccc(-c2ccc(O[C@H]3O[C@H](CO)[C@@H](O)[C@H](O)[C@@H]3O)c(Cl)c2)cc1	2

Test system: not listed separately
Assay: Kinetic solubility of compound in pH 7.4 buffer after 15 hrs
Assay type: physicochemical
Conditions: read-out: Kinetic_solubility
Method in brief: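 DMSO stock (100 mM) was diluted into aqueous universal buffer pH 7.4 to 1 mM final (1% DMSO), in triplicate. After 15 h, solutions were filtered and mixed 1:1 with 1-propanol. Dissolved amount was quantified by UV (190–500 nm) against reference spectra at 0.167 mM in buffer/propanol.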

SMILES	solubility kinetic at 15 h [µg/mL]
OC[C@H]1O[C@H](Oc2ccc(-c3ccc(Cl)c(Cl)c3)cc2Cl)[C@@H](O)[C@@H](O)[C@@H]1O	2.3 (≈ 5.28 µM)
OC[C@H]1O[C@H](Oc2ccc(-c3cccc(C(F)(F)F)c3)cc2Cl)[C@@H](O)[C@@H](O)[C@@H]1O	36 (≈ 82.8 µM)
Cc1ccccc1-c1ccc(O[C@H]2O[C@H](CO)[C@@H](O)[C@H](O)[C@@H]2O)c(Cl)c1	135 (≈ 354 µM)
OC[C@H]1O[C@H](Oc2ccc(-c3ccc(Cl)c(C(F)(F)F)c3)cc2Cl)[C@@H](O)[C@@H](O)[C@@H]1O	1 (≈ 2.13 µM)
OC[C@H]1O[C@H](Oc2ccc(-c3cccc(Cl)c3)cc2Cl)[C@@H](O)[C@@H](O)[C@@H]1O	5.7 (≈ 14.2 µM)
OC[C@H]1O[C@H](Oc2ccc(-c3ccccc3)cc2Cl)[C@@H](O)[C@@H](O)[C@@H]1O	5.5 (≈ 15 µM)
O=[N+]([O-])c1cccc(-c2ccc(O[C@H]3O[C@H](CO)[C@@H](O)[C@H](O)[C@@H]3O)c(Cl)c2)c1	23 (≈ 55.9 µM)
OC[C@H]1O[C@H](Oc2ccc(-c3ccccc3Cl)cc2Cl)[C@@H](O)[C@@H](O)[C@@H]1O	28 (≈ 69.8 µM)
COc1ccccc1-c1ccc(O[C@H]2O[C@H](CO)[C@@H](O)[C@H](O)[C@@H]2O)c(Cl)c1	> 280
CC(=O)c1ccc(-c2ccc(O[C@H]3O[C@H](CO)[C@@H](O)[C@H](O)[C@@H]3O)c(Cl)c2)cc1	16 (≈ 39.1 µM)
Cc1ccc(-c2ccc(O[C@H]3O[C@H](CO)[C@@H](O)[C@H](O)[C@@H]3O)c(Cl)c2)cc1	7.4 (≈ 19.4 µM)
OC[C@H]1O[C@H](Oc2ccc(-c3ccc(Cl)cc3)cc2Cl)[C@@H](O)[C@@H](O)[C@@H]1O	3.5 (≈ 8.72 µM)
Cc1cccc(-c2ccc(O[C@H]3O[C@H](CO)[C@@H](O)[C@H](O)[C@@H]3O)c(Cl)c2)c1	7.1 (≈ 18.6 µM)
O=[N+]([O-])c1ccc(-c2ccc(O[C@H]3O[C@H](CO)[C@@H](O)[C@H](O)[C@@H]3O)c(Cl)c2)cc1	117 (≈ 284 µM)
OC[C@H]1O[C@H](Oc2ccc(-c3ccc(C(F)(F)F)cc3)cc2Cl)[C@@H](O)[C@@H](O)[C@@H]1O	22 (≈ 50.6 µM)
OC[C@H]1O[C@H](Oc2ccc(-c3ccc(Cl)cc3Cl)cc2Cl)[C@@H](O)[C@@H](O)[C@@H]1O	8 (≈ 18.4 µM)
N#Cc1cccc(-c2ccc(O[C@H]3O[C@H](CO)[C@@H](O)[C@H](O)[C@@H]3O)c(Cl)c2)c1	227 (≈ 579 µM)
COc1ccc(-c2ccc(O[C@H]3O[C@H](CO)[C@@H](O)[C@H](O)[C@@H]3O)c(Cl)c2)cc1	3.8 (≈ 9.58 µM)
CCCCCCCO[C@H]1O[C@H](CO)[C@@H](O)[C@H](O)[C@@H]1O	> 3000

Test system: not listed separately
Assay: 1-octanol/water partition coefficient, log D of the compound at 1 uM at pH 7.4 after 2 hrs by LC-MS analysis
Assay type: physicochemical
Conditions: not given

SMILES	logD at 2 h, 1 µM
OC[C@H]1O[C@H](Oc2ccc(-c3cccc(C(F)(F)F)c3)cc2Cl)[C@@H](O)[C@@H](O)[C@@H]1O	3.3
Cc1ccccc1-c1ccc(O[C@H]2O[C@H](CO)[C@@H](O)[C@H](O)[C@@H]2O)c(Cl)c1	2.9
OC[C@H]1O[C@H](Oc2ccc(-c3cccc(Cl)c3)cc2Cl)[C@@H](O)[C@@H](O)[C@@H]1O	3.2
OC[C@H]1O[C@H](Oc2ccc(-c3ccccc3)cc2Cl)[C@@H](O)[C@@H](O)[C@@H]1O	2.6
O=[N+]([O-])c1cccc(-c2ccc(O[C@H]3O[C@H](CO)[C@@H](O)[C@H](O)[C@@H]3O)c(Cl)c2)c1	2.4
OC[C@H]1O[C@H](Oc2ccc(-c3ccccc3Cl)cc2Cl)[C@@H](O)[C@@H](O)[C@@H]1O	3.1
COc1ccccc1-c1ccc(O[C@H]2O[C@H](CO)[C@@H](O)[C@H](O)[C@@H]2O)c(Cl)c1	2.4
CC(=O)c1ccc(-c2ccc(O[C@H]3O[C@H](CO)[C@@H](O)[C@H](O)[C@@H]3O)c(Cl)c2)cc1	2.1
Cc1ccc(-c2ccc(O[C@H]3O[C@H](CO)[C@@H](O)[C@H](O)[C@@H]3O)c(Cl)c2)cc1	3.3
OC[C@H]1O[C@H](Oc2ccc(-c3ccc(Cl)cc3)cc2Cl)[C@@H](O)[C@@H](O)[C@@H]1O	3.3
Cc1cccc(-c2ccc(O[C@H]3O[C@H](CO)[C@@H](O)[C@H](O)[C@@H]3O)c(Cl)c2)c1	3
O=[N+]([O-])c1ccc(-c2ccc(O[C@H]3O[C@H](CO)[C@@H](O)[C@H](O)[C@@H]3O)c(Cl)c2)cc1	2.3
OC[C@H]1O[C@H](Oc2ccc(-c3ccc(C(F)(F)F)cc3)cc2Cl)[C@@H](O)[C@@H](O)[C@@H]1O	3.4
N#Cc1cccc(-c2ccc(O[C@H]3O[C@H](CO)[C@@H](O)[C@H](O)[C@@H]3O)c(Cl)c2)c1	2.1
COc1ccc(-c2ccc(O[C@H]3O[C@H](CO)[C@@H](O)[C@H](O)[C@@H]3O)c(Cl)c2)cc1	2.7
CCCCCCCO[C@H]1O[C@H](CO)[C@@H](O)[C@H](O)[C@@H]1O	1.7

Test system: not listed separately
Assay: Binding affinity to full length 6His-tagged recombinant Escherichia coli FimH CRD expressed in Escherichia coli HM125 by isothermal titration calorimetry
Conditions: not given
Method in brief: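 FimHFL was coexpressed with FimC in E. coli HM125, and FimC was displaced by a FimG donor-strand peptide to give a stable construct. Buffer was 20 mM HEPES pH 7.4, 150 mM NaCl, with protein extensively dialyzed against it. Ligand (200–600 μM) was titrated into 20.3–62.1 μM protein in 1.5–2 μL injections at rt, single run. Isotherms were integrated automatically.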

SMILES	Kd [nM]
N#Cc1ccc(-c2ccc(O[C@H]3O[C@H](CO)[C@@H](O)[C@H](O)[C@@H]3O)c(Cl)c2)cc1	130
CCCCCCCO[C@H]1O[C@H](CO)[C@@H](O)[C@H](O)[C@@H]1O	3200

Test system: Escherichia coli
Assay: Selectivity ratio of Kd for full length 6His-tagged recombinant Escherichia coli FimH CRD expressed in Escherichia coli HM125 to Kd for 6His-tagged recombinant Escherichia coli FimH lectin domain expressed in Escherichia coli HM125
Conditions: not given
Method in brief: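 Competitive FP, with Kd for each construct and the ratio taken as FimHFL/FimHLD. FimHFL was stabilised by donor-strand (DsG) complementation, run at 300 nM with 10 nM tracer for ≥1 h. FimHLD and tracer were equimolar at 50 nM, ≥24 h. Buffer: 20 mM HEPES pH 7.4, 150 mM NaCl, 50 μg/mL BSA; rt. Ex 485/em 528 nm, equilibrium competition fit; FL n=1, LD n=3.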

SMILES	Selectivity ratio
CCCCCCCO[C@H]1O[C@H](CO)[C@@H](O)[C@H](O)[C@@H]1O	100
